Assay results taken from ChEMBL document CHEMBL1158487, “Small molecule chloropyramine hydrochloride (C4) targets the binding site of focal adhesion kinase and vascular endothelial growth factor receptor 3 and suppresses breast cancer growth in vivo” (J Med Chem, 2009).
Calls of active or inactive are those of the source. The rule behind the calls is not given here.

Tests used:
[1] = target: Vascular endothelial growth factor receptor 3 (Homo sapiens) (UniProt P35916); test: Inhibition of VEGFR3 phosphorylation in human MCF7 cells expressing VEGFR3 assessed as partial dephosphorylation at Tyr1063/1068 activation loop after 24 hrs by Western blotting; assay type: cell-based
Vascular endothelial growth factor receptor 3 (Homo sapiens), sequence (P35916 whole entry): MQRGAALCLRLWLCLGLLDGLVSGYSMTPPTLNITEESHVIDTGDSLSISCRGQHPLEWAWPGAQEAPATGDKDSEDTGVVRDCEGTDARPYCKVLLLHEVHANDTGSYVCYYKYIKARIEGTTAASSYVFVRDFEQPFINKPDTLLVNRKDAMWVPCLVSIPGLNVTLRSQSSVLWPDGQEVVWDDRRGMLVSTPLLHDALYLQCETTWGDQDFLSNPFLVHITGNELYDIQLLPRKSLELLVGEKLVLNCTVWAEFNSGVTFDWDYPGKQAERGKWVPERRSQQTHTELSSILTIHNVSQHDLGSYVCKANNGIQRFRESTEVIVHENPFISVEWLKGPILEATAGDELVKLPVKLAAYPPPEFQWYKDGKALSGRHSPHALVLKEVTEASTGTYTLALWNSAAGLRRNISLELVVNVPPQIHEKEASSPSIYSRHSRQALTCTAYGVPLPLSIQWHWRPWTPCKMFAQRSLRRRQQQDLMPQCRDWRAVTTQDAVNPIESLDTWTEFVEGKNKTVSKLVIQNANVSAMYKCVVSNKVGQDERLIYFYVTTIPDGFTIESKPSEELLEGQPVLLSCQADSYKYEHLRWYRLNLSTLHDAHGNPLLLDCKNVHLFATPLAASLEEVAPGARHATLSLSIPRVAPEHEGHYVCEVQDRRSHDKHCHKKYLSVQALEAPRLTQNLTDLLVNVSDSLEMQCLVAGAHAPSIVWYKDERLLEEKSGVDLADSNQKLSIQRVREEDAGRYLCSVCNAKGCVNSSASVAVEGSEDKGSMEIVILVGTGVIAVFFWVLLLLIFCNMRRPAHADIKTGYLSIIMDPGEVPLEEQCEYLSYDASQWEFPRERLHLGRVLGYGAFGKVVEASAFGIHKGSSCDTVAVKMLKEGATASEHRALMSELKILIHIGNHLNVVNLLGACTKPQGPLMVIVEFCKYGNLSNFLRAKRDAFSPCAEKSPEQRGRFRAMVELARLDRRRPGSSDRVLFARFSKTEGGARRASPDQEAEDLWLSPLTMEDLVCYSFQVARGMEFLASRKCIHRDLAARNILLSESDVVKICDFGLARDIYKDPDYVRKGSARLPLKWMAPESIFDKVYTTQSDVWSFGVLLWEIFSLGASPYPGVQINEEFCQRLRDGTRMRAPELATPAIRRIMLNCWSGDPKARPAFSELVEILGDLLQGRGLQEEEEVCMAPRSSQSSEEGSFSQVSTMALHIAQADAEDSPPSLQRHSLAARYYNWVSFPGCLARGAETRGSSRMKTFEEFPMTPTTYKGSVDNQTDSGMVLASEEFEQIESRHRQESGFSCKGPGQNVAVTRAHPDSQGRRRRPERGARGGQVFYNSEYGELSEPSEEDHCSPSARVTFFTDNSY

BT-474 [2] = test: Induction of apoptosis in human BT474 cells assessed as procaspase 8 activation after 48 hrs; assay type: functional, cell-based
MIA PaCa-2 = test: Cytotoxicity against human MIAPaCa2 cells after 72 hrs by MTS assay; assay type: functional, cell-based; details: MIA PaCa-2, 72 h
How it was run: (§1)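 MTS viability assay, read as mitochondrial dehydrogenase activity of metabolically active cells. Cells were seeded at 5.0 × 10^3 per well and attached overnight. Fresh medium with or without compound was added, followed by 72 h exposure at increasing concentrations. Error shown as ±SEM.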

HT-29 = test: Cytotoxicity against human HT-29 cells after 72 hrs by MTS assay; assay type: functional, cell-based; details: HT-29, 72 h; how it was run: as §1
MCF7 [3] = test: Antiproliferative activity against human MCF7 cells at 10 uM after 48 hrs by BrdU incorporation assay; assay type: functional, cell-based
How it was run: (§2)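 Cells plated at 2.5 × 10^3 per well and allowed to attach overnight. Fresh growth medium with or without compound was added along with BrdU labelling reagent, and cells were incubated for the set time. BrdU incorporation was then read with a kit per the manufacturer. Data are mean ± SEM of three or more independent experiments, compared by two-tailed Student's t test.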

SAOS-2 = test: Cytotoxicity against human Saos2 cells after 72 hrs by MTS assay; assay type: functional, cell-based; details: SAOS-2, 72 h; how it was run: as §1
[4] = target: Vascular endothelial growth factor receptor 3 (Homo sapiens) (UniProt P35916); test: Inhibition of VEGFR3 phosphorylation in human BT474 cells assessed as complete dephosphorylation at Tyr1063/1068 activation loop after 24 hrs by Western blotting; assay type: cell-based; details: BT-474
How it was run: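 BT474 cells were exposed for 24 h to increasing doses (1 and 10 µM). Western blots of lysates were probed with a phospho-specific VEGFR-3 antibody for Tyr1063/1068 in the kinase activation loop.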

BT-474 [5] = test: Induction of apoptosis in human BT474 cells assessed as PARP degradation after 48 hrs; assay type: functional, cell-based
MDA-MB-231 = test: Cytotoxicity against human MDA-MB-231 cells after 72 hrs by MTS assay; assay type: functional, cell-based; details: MDA-MB-231, 72 h; how it was run: as §1
MCF7 [6] = test: Cytotoxicity against human MCF7 cells assessed as cell viability at 10 uM after 48 hrs by MTS assay; assay type: functional
How it was run: (§3)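 Viability measured by MTS after 48 h exposure. Cells were seeded at 5.0 × 10^3 per well and attached overnight before compound-containing medium was added. BT474 is a […] subclone grown in RPMI-1640 with 10% FBS and 250 µg/ml insulin. MCF7 stable clones carried either empty pcDNA3 or VEGFR-3. Mean ± SEM, ≥3 experiments, two-tailed t test.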

MCF7 [7] = test: Induction of apoptosis in human MCF7 cells expressing VEGFR3 assessed as procaspase 8 activation after 48 hrs; assay type: functional, cell-based
[8] = Cytotoxicity against human C8161 cells after 72 hrs by MTS assay; assay type: functional, cell-based; details: C8161, 72 h; how it was run: as §1
MCF7 [9] = test: Antiproliferative activity against human MCF7 cells expressing VEGFR3 after 48 hrs by BrdU incorporation assay; assay type: functional, cell-based; how it was run: as §2
[10] = target: Vascular endothelial growth factor receptor 3 (Homo sapiens) (UniProt P35916); test: Inhibition of VEGFR3 phosphorylation in human BT474 cells assessed as partial dephosphorylation at Tyr1063/1068 activation loop at 1 uM after 24 hrs by Western blotting; assay type: cell-based; details: BT-474
[11] = target: Focal adhesion kinase 1/vascular endothelial growth factor receptor 3 (Homo sapiens) (UniProt P35916+Q05397); test: Disruption of FAK-VEGFR3 binding in human BT474 cells at 10 uM after 24 hrs by immunoprecipitation technique; assay type: cell-based; details: BT-474
Focal adhesion kinase 1/vascular endothelial growth factor receptor 3 (Homo sapiens), sequence (P35916 whole entry, looked up): as the sequence (P35916 whole entry) above
Focal adhesion kinase 1/vascular endothelial growth factor receptor 3 (Homo sapiens), sequence (Q05397 whole entry, looked up): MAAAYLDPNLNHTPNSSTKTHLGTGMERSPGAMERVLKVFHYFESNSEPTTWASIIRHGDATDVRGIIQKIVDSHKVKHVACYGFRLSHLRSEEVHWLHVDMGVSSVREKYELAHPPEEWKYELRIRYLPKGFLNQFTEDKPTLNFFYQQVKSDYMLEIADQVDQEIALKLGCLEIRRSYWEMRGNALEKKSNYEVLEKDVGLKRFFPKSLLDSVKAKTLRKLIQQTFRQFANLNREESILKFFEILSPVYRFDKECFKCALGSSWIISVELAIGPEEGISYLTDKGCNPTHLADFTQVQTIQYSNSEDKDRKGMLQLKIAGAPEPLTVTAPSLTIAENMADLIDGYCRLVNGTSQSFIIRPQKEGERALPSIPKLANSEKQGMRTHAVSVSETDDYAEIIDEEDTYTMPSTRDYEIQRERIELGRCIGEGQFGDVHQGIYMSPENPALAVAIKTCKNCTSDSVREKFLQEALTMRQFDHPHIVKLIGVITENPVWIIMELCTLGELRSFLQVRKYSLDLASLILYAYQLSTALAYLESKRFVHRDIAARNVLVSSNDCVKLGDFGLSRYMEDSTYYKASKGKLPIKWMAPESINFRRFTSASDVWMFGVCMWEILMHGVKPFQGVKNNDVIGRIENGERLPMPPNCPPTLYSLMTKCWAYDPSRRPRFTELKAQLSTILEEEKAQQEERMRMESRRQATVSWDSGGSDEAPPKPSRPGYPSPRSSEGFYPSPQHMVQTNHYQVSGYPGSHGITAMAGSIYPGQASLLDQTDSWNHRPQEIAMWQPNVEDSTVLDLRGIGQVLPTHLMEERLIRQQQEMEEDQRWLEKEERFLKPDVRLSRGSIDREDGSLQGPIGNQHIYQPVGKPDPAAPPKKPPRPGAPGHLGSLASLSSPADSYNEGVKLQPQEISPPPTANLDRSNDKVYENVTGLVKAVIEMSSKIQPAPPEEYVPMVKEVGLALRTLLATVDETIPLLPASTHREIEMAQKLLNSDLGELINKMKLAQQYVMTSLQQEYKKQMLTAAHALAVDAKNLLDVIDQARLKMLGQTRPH
How it was run: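 BT474 cells were treated for 24 h with increasing concentrations and then lysed. Lysates were immunoprecipitated with anti-VEGFR-3 antibody, and co-precipitated FAK was detected by western blot.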

T47D = test: Cytotoxicity against human T47D cells after 72 hrs by MTS assay; assay type: functional, cell-based; how it was run: as §1
PANC-1 = test: Cytotoxicity against human PANC1 cells after 72 hrs by MTS assay; assay type: functional, cell-based; details: PANC-1, 72 h; how it was run: as §1
BT-474 [12] = test: Decrease in colocalization of FAK-paxillin complex in human BT474 cells at 10 uM after 24 hrs by confocal microscopy; assay type: functional; parameters: scale not given: the % may be the effect or the level left
How it was run: (§4)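 Cells were treated for 24 h with DMSO or 10 µM compound, then dual-immunostained for FAK (Alexa Fluor 488) together with VEGFR-3 or paxillin (Alexa Fluor 546). Confocal microscopy with scatter-plot analysis gave the percentage of colocalized molecules.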

MCF7 [13] = test: Cytotoxicity against human MCF7 cells assessed as cell viability at 1 uM after 48 hrs by MTS assay; assay type: functional, cell-based; how it was run: as §3
MCF7 [14] = test: Cytotoxicity against human MCF7 cells expressing VEGFR3 assessed as cell viability at 1 uM after 48 hrs by MTS assay; assay type: functional, cell-based; how it was run: as §3
[15] = target: Vascular endothelial growth factor receptor 3 (Homo sapiens) (UniProt P35916); test: Inhibition of VEGFR3 phosphorylation in human MCF7 cells expressing VEGFR3 assessed as partial dephosphorylation at Tyr1063/1068 activation loop at 1 to 10 uM by Western blotting; assay type: cell-based; details: TDE = time-dependent effect
[16] = target: Vascular endothelial growth factor receptor 3 (Homo sapiens) (UniProt P35916); test: Inhibition of VEGFR3 phosphorylation in human MCF7 cells expressing VEGFR3 assessed as complete dephosphorylation at Tyr1063/1068 activation loop after 24 hrs by Western blotting; assay type: cell-based
MCF7 [17] = test: Induction of apoptosis in human MCF7 cells assessed as procaspase 8 activation after 48 hrs; assay type: functional, cell-based
BT-474 [18] = test: Decrease in colocalization of FAK-VEGFR3 complex in human BT474 cells at 10 uM after 24 hrs by confocal microscopy; assay type: functional; parameters: scale not given: the % may be the effect or the level left; how it was run: as §4
MCF7 [19] = test: Induction of apoptosis in human MCF7 cells expressing VEGFR3 after 48 hrs by TUNEL assay; assay type: functional, cell-based
MCF7 [20] = test: Cytotoxicity against human MCF7 cells expressing VEGFR3 assessed as cell viability after 48 hrs by MTS assay; assay type: functional, cell-based; how it was run: as §3
[21] = target: Focal adhesion kinase 1 (Homo sapiens) (UniProt Q05397); test: Inhibition of FAK phosphorylation in human BT474 cells assessed as decrease in total phosphorylation at 10 uM after 24 hrs by immunoprecipitation technique; assay type: cell-based; details: BT-474
Focal adhesion kinase 1 (Homo sapiens), sequence (Q05397 2-1052 limits assumed): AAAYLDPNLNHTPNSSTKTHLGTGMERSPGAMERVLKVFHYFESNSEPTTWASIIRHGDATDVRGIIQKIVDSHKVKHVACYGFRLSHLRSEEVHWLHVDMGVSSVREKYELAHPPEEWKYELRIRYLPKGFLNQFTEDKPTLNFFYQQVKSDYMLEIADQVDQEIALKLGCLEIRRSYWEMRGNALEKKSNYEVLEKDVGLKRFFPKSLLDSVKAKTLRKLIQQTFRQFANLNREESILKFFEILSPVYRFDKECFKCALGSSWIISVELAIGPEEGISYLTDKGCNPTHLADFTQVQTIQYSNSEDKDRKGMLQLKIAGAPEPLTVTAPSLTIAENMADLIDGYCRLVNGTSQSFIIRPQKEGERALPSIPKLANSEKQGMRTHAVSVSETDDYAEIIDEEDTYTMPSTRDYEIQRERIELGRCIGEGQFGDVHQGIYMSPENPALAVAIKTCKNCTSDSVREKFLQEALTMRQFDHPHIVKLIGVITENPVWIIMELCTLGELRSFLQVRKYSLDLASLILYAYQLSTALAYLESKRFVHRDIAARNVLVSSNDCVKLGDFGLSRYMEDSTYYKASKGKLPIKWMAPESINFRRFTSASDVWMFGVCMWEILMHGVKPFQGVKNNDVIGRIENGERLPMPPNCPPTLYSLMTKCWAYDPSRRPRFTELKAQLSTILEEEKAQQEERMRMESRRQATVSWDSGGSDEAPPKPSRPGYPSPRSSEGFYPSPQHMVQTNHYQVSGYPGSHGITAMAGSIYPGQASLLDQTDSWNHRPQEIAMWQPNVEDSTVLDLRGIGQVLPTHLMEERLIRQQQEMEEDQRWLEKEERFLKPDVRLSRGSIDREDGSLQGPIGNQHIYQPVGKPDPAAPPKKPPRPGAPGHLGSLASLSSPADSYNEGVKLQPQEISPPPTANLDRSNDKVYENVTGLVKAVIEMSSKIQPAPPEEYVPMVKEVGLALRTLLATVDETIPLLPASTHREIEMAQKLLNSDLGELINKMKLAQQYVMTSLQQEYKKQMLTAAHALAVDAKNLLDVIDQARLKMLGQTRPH
How it was run: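 MCF7-VEGFR-3 and BT474 cells were treated for 24 h at 10 µM or 1 µM. FAK was immunoprecipitated and blotted with anti-phosphotyrosine antibody 4G10 to assess total FAK tyrosine phosphorylation.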

[22] = Cytotoxicity against human MCF10A cells assessed as cell viability at 100 uM by MTS assay; assay type: cell-based; details: mcf-10a
How it was run: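 MTS cell survival assay. Cells were plated at 5.0 × 10^3 per well and allowed to attach overnight, then given fresh medium with or without compound for the designated time. Absorbance was read per the kit protocol. Mean ± SEM of three or more independent experiments.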

[23] = target: Vascular endothelial growth factor receptor 3 (Homo sapiens) (UniProt P35916); test: Inhibition of VEGFR3 phosphorylation in human MCF7 cells expressing VEGFR3 cells assessed as partial dephosphorylation at Tyr1063/1068 activation loop at 1 uM after 24 hrs by Western blotting; assay type: cell-based

Activity [1]: Dose-dependent effect
Activity [4]: Dose-dependent effect
Activity [10]: Active
Activity [11]: Active
Activity [15]: tde
Activity [16]: Dose-dependent effect
Activity [21]: Active
Activity [23]: Active
Compound: CN(C)CCN(Cc1ccc(Cl)cc1)c1ccccn1.Cl [CHLORPYRAMIN HYDROCHLORIDE]
Activity (BT-474 [2]): Dose-dependent effect
IC50 (MIA PaCa-2): 1000 nM
IC50 (HT-29): 1000 nM
Activity (MCF7 [3]): inactive
IC50 (SAOS-2): 1000 nM
Activity (BT-474 [5]): Dose-dependent effect
IC50 (MDA-MB-231): 1000 nM
fold change (FC) (MCF7 [6]): 2
Activity (MCF7 [7]): Dose-dependent effect
IC50 [8]: 1000 nM
Activity (MCF7 [9]): Dose-dependent effect
IC50 (T47D): 1000 nM
IC50 (PANC-1): 1000 nM
Activity (BT-474 [12]): 76%
Activity (MCF7 [13]): Active
Activity (MCF7 [14]): Active
Activity (MCF7 [17]): Dose-dependent effect
Activity (BT-474 [18]): 45%
Activity (MCF7 [19]): Dose-dependent effect
Activity (MCF7 [20]): Dose-dependent effect
Activity [22]: Active
